Measurements from ChEMBL document CHEMBL3808358, “Rational Design of Small Peptides for Optimal Inhibition of Cyclooxygenase-2: Development of a Highly Effective Anti-Inflammatory Agent” (J Med Chem, 2016).
Calls of active or inactive are those of the source. The calls are words filed in the database; no cut-off is given here. Residues, ends and D or L forms follow the SMILES beside them.

Assays:
[1] = biological target: T1, Prostaglandin G/H synthase 2 (Homo sapiens, UniProt P35354); assay: Inhibition of human recombinant COX2 assessed as reduction in PGH2-derived PGF2alpha using arachidonic acid as substrate preincubated for 10 mins followed by substrate addition measured after 2 mins by enzyme immunoassay
T1 sequence (P35354 whole entry): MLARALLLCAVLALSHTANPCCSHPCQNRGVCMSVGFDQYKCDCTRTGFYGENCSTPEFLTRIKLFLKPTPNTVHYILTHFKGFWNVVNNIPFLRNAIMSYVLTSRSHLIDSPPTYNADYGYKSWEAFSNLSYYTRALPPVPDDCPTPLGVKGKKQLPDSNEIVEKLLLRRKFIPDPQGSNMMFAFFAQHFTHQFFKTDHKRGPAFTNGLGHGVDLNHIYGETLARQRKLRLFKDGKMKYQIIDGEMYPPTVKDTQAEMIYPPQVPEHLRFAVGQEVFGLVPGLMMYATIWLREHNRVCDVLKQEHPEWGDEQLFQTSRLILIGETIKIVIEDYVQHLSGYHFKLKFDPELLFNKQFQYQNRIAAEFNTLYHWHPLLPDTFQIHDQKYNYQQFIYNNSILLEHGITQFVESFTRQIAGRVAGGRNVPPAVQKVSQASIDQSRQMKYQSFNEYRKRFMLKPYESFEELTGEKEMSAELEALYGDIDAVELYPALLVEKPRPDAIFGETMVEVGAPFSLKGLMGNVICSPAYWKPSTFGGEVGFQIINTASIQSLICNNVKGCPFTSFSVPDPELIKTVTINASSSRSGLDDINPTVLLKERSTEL

[2] = biological target: Prostaglandin G/H synthase 1 (Homo sapiens) (UniProt P23219); assay: Inhibition of COX1 in healthy human whole blood assessed as calcium ionophore A23187-stimulated TXB2 level at 1 uM preincubated for 60 mins followed by A23187 addition measured after 30 mins by ELISA; type: tissue-based
Prostaglandin G/H synthase 1 (Homo sapiens), sequence (P23219 whole entry): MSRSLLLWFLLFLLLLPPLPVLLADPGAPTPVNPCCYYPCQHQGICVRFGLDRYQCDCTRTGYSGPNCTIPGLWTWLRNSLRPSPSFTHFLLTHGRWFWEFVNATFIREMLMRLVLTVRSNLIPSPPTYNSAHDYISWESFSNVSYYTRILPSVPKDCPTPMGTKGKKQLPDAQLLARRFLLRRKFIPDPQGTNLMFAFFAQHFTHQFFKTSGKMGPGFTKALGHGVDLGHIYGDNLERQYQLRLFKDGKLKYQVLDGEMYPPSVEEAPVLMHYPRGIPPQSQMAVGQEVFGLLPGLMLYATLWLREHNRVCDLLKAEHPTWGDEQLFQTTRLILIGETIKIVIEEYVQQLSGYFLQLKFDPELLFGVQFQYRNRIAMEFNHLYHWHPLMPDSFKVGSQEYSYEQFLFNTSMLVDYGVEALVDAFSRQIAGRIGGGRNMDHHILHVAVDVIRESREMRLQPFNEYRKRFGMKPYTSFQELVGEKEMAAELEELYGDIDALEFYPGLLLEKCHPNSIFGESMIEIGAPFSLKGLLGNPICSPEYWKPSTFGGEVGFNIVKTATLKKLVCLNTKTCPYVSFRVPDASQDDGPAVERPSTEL
Method in brief: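 Fresh venous blood from a healthy volunteer is collected in EDTA. 1 mL samples receive compound, indomethacin or DMSO vehicle (final 1 μM). After 60 min, A23187 is added (final 50 μM). After 30 min, samples are centrifuged at 4 °C and TxB2 in plasma is measured by ELISA, read at 420 nm. Samples are run in duplicate.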

Mus musculus [3] = assay: Analgesic activity in Swiss albino mouse assessed as reduction in formalin-induced paw flinches in inflammatory phase at 5 mg/kg, ip dosed 30 mins before formalin injection measured after 15 to 30 mins; type: functional, organism-based
Method in brief: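 Swiss albino mice of either sex (25-35 g). 20 μL of 2% formalin is injected into the plantar surface of the right hind paw 30 min after treatment. Hind paw flinches are counted for the neurogenic phase (0-5 min) and the inflammatory phase (15-30 min). Results are given as mean ± SEM.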

Mus musculus [4] = assay: Analgesic activity in Swiss albino mouse assessed as reduction in capsaicin-induced paw licking at 5 to 10 mg/kg, ip dosed 30 mins before capsaicin injection measured for 10 mins in presence of […] A23187 pre-treated 30 mins before compound dosing; type: functional, organism-based
Method in brief: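 Mice of either sex (25-35 g), 5 per group. The modulator is given 30 min before the test compound, and capsaicin 30 min after that: substance P 10 µg/kg, L-arginine 40 mg/kg, L-NAME 20 mg/kg, veratrine 125 µg/kg, A23187 20 µg/kg, glipizide 30 µg/kg. Capsaicin is 1.6 μg in 20 μL intraplantar. Paw lickings are counted for 10 min.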

[5] = biological target: T2, Prostaglandin G/H synthase 2 (Homo sapiens) (UniProt P35354); assay: Binding affinity to COX2 (unknown origin) at 100 uM by isothermal titration calorimetry
T2 sequence (whole entry): T1 sequence (P35354 whole entry)
Method in brief: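 Isothermal titration calorimetry in HEPES buffer, pH 7.4. The ligand stock is 100 μM in ethanol/HEPES (1:99). The syringe is stirred at 500 rpm and delivers 19 injections of 2 μL into the enzyme-containing cell at 120 s intervals. Heats from buffer-only control titrations are subtracted. The fit gives Ka, ΔH and ΔS. Run in triplicate.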

COC(=O)[C@H](CC(C)C)NC(=O)[C@H](Cc1ccccc1)NC(=O)CNC(=O)CN (H-GGFL-OMe)
IC50 [1]: 60 nM
Activity [2]: 5.8 ng/mL
Activity (Mus musculus [3]): Active
Activity (Mus musculus [4]): Active
Ka [5]: 6.1 ×10⁴ /M
